A selection: hits, their analogues and other compounds. The true share with any hit is near 3.8%.
RGS4 pot = potentiators or activators of RGS4 | B-score at 10 µM | hit rate 0.92% among 310,000 | HEK293 M3R/inducible RGS4, carbachol calcium flux Fluo4; active compounds read low;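 active = B-score of the integrated calcium signal more than 4 SD below the library mean, with starting fluorescence not abnormally high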;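 note: negative B-score means reduced calcium response which marks RGS4 activation or potentiation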
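test system = M3R-expressing HEK293 line, RGS4 induced by doxycycline | probe or stimulus = carbachol at ECmax as muscarinic agonist stimulus | timing = dye loading 30 min 37 °C, buffer rest 30 min RT | signal = calcium dye Fluo4 fluorescence | evaluation = B score from integrated fluorescence ratio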
MrgX1 allo act = allosterically activates human MrgX1 receptor signaling; hit rate 0.63% among 310,000; MrgX1-HEK293, Fluo-4 calcium flux, FDSS; active compounds read high; B-score at 10 µM; AID 588675;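 active = plate-corrected calcium response at least 3 library SD above typical, normal starting fluorescence, not activating the receptor alone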;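 note: compound read alongside a low EC10 to EC30 dose of BAM8-22 agonist; peak minus trough fluorescence over baseline measured at the second addition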
Target sequence (Q96LB2 whole entry, looked up): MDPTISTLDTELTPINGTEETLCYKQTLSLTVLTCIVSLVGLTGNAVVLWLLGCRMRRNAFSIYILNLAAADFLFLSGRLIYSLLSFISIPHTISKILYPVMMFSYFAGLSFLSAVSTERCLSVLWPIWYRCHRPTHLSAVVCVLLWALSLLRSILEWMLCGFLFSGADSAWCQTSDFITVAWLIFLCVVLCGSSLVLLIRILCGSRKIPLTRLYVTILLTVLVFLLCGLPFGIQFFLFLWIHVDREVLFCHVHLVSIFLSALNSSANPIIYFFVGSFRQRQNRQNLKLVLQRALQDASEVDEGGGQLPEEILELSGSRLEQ
MrgX1 antag = blocks BAM8-22 activation of human MrgX1 receptor; MRGX1-HEK293 calcium flux, Fluo-4, BAM8-22 antagonism; active compounds read low; B-score at 10 µM; hit rate 1.3% among 310,000; AID 588676;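 active = calcium-response B-score plate-corrected more than 3 library SD below zero, starting fluorescence within 5 deviations, no agonist response on first addition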;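 note: peak minus trough fluorescence over baseline after final BAM8-22 challenge near maximal dose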
Lipid droplet = modulators of hepatic lipid droplet formation. AML12 mouse hepatocytes, oleate lipid droplets, BODIPY imaging. hit rate 0.4% among 240,000. inhibition, % at 6.5 µM. AID 1656;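 active = lipid droplet intensity inhibited by at least 50%, with more than 500 cells counted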
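Assay system: AML12 hepatocytes (mouse) / Also added: 100 µM oleic acid challenge / Times: overnight treatment with compound plus oleate / Detection: high-content imaging of BODIPY-stained droplets and DAPI nuclei / Evaluation: % inhibition of lipid droplet signal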
MrgX1 ag = human MrgX1 receptor agonism, primary screen | Q96LB2 | hit rate 0.44% among 310,000 | AID 588627 | B-score at 10 µM | MrgX1-HEK293 cells, Fluo-4 calcium fluorescence, agonist mode; active compounds read high;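 active = calcium response B-score plate-corrected fluorescence ratio at least 3 library SD, with starting fluorescence B-score inside 5 SD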
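System: HEK293 cells stably expressing human MrgX1 receptor; Dosing: test compound in the initial addition of three; Schedule: overnight plating, then 30 min 37 °C plus 30 min room-temperature dye loading; Detection: kinetic calcium dye fluorescence, Fluo-4 NW; Controls: per-plate positive and negative controls for Z′ factor.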
RGS4 inh = inhibitors of human RGS4 | P49798 | hit rate 0.45% among 310,000 | B-score at 10 µM | AID 463165 | HEK293 M3R/RGS4 inducible, Fluo-4 calcium flux; active compounds read high; triggered by carbachol at its EC20;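 active = B-score, a plate-corrected calcium signal, over three deviations above library mean, with baseline fluorescence within five deviations of library mean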;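 note: RGS4 expression induced by doxycycline in cells with stable M3 receptor; B-score is computed from the integrated fluorescence ratio over baseline after carbachol; higher B-score means a larger calcium signal and so more RGS4 inhibition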
Target sequence (P49798 whole entry, looked up): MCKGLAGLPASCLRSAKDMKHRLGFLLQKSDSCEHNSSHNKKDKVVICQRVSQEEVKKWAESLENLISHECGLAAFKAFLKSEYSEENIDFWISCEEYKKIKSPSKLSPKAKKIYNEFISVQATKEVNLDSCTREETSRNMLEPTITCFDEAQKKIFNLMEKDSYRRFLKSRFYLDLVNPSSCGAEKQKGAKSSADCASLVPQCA
RGS4 block valid = RGS4 inhibitor validation | calcium response, % at 10 µM | hit rate 65% among 1,700 | AID 492999 | shares compounds with RGS4 inh | HEK293 M3R/RGS4, carbachol calcium Fluo-4 fluorescence; carbachol added at its EC20; 0 = buffer wells, 100 = carbachol control;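 active = duplicate-averaged calcium response above the buffer-only control mean plus 5 SD of those controls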;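 note: integrated fluorescence ratio F max minus min over baseline F0; higher response in RGS4-induced cells means RGS4 inhibition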
M3R Ca ctr = counter-screen for RGS4 inhibitors: effect in non-induced cells; shares compounds with RGS4 inh; activity (percent), % at 10 µM; hit rate 20% among 1,900; HEK293 M3R non-induced, carbachol calcium Fluo-4; submaximal (EC20) carbachol stimulus; buffer wells 0%, carbachol control wells 100%; call rule not given here;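 note: RGS4 induction absent so cells express M3R without RGS4; higher means more calcium signal and flags a non-specific hit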
M3R basal Ca ctr = signal in non-induced cells without carbachol, RGS4 inhibitor counter-screen; shares compounds with RGS4 inh; HEK293 M3R/RGS4 non-induced, Fluo-4 calcium, no carbachol; normalised: buffer wells 0%, carbachol wells 100%; calcium response (agonist-mode artifact), % at 10 µM; hit rate 22% among 1,900;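 active = duplicate-averaged calcium rise in uninduced cells above buffer wells' mean plus 5 SD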
An asterisk follows results filed as active; i = inactive; x = no result given.

SMILES	RGS4 pot	MrgX1 allo act	MrgX1 antag	Lipid droplet	MrgX1 ag	RGS4 inh	RGS4 block valid	M3R Ca ctr	M3R basal Ca ctr
C=CCn1c(SCC(=O)N2CCc3ccccc3C2)nc2sc(CC)cc2c1=O	i	i	i	-8.2	i	i	x	x	x
CCOC(=O)C1CCN(Cc2ccc(OC)cc2OC)CC1	i	i	i	7.5	i	i	x	x	x
Fc1ccc(-c2csc(Nc3ccccn3)n2)cc1	i	i	i	5.2	i	i	i	i	i
O=c1cc(-c2ccc(Cl)cc2)nc(N2CCN(c3ccccc3)CC2)[nH]1	i	i	i	-9.2	i	9.74*	i	32.0%*	i
Cc1ccc(NS(=O)(=O)c2ccc(NC(=O)CN(c3cc([N+](=O)[O-])ccc3C)S(C)(=O)=O)cc2)c(C)c1	i	i	i	2.9	i	8.64*	23.0%*	i	i
Cc1ccc(NS(=O)(=O)c2ccc(C(=O)N3CCC3)cc2)cc1	i	i	i	x	i	i	x	x	x
Cc1ccc(C(=O)C2=C(O)C(=O)N(Cc3ccco3)C2c2cccc(Br)c2)o1 (stereo not drawn)	i	i	i	18.4	i	i	x	x	x
CCOc1ccccc1N1CC(C(=O)Nc2cc(Cl)ccc2-n2cncn2)CC1=O (stereo not drawn)	i	i	i	x	i	i	x	x	x
Cc1ccc(C(=O)/C=C/C(=O)c2ccc(C)cc2)cc1	i	i	i	4.4	i	i	x	i	i
CCOC(=O)C(Cc1cc(C(C)=O)ccc1OC(C)C)C(=O)OCC	i	i	i	x	i	i	x	x	x
O=C(NCc1ccco1)c1cc2nc(-c3ccc4c(c3)OCO4)cc(C(F)(F)F)n2n1	i	i	i	x	i	4.66*	i	i	15.5%*
NNC(=O)c1nc[nH]c1C(=O)Nc1ccccn1	i	i	i	2.9	i	14.7*	5.0%*	i	i
COc1ccccc1-c1c(-c2ccc(OCC(=O)NN)cc2O)n[nH]c1C(F)(F)F	i	i	i	-4.8	i	i	x	i	i
O=C(NCc1cccnc1)/C(=C/c1ccc(Cl)cc1)NC(=O)c1ccccc1	i	i	i	18.4	i	i	i	i	i
CCc1ccc2c(CN3CCC(C(=O)OC)CC3)cc(=O)oc2c1	i	i	i	x	i	7.23*	13.0%*	i	i
CCOC(=O)C1=C(C)n2c(s/c(=C/c3cccc([N+](=O)[O-])c3)c2=O)=NC1c1ccc(O)c(OC)c1 (stereo not drawn)	i	i	i	-10.6	i	33.9*	66.0%*	34.5%*	20.0%*
CC(=O)N1N=C(c2ccc([N+](=O)[O-])cc2)CC1c1ccccc1Cl (stereo not drawn)	i	i	i	-4.1	i	i	x	x	x
C[C@H]1[C@H](C)CC[C@]2(C)CC[C@]3(C)C(=CC[C@@H]4[C@@]5(C)CC[C@@H](O)[C@](C)(C(=O)O)[C@@H]5CC[C@]43C)[C@H]12	i	i	i	5.9	i	i	x	x	x
COc1ccccc1CNC(=O)c1cc(S(=O)(=O)N2CCCC2)cn1C	i	i	i	-0.3	i	i	x	x	x
Cc1cccc(N=c2oc3cc(O)ccc3cc2C(N)=O)c1	i	i	i	x	i	4.71*	6.0%*	i	30.5%*
CC(C)CN1C(=O)c2ccc(C(=O)Nc3c[nH]c(=O)[nH]c3=O)cc2C1=O	i	i	i	31.1	i	i	x	x	x
COc1cc(NS(=O)(=O)c2ccc(Nc3nc(-c4ccccc4)cs3)cc2)nc(OC)n1	i	i	i	-22.6	i	7.96*	18.5%*	i	i
CCOC(=O)/C(C#N)=C/c1cn(CCC(=O)O)nc1-c1ccccc1	i	i	i	-0.7	i	i	i	i	i
N#Cc1c(NC(=O)C2CC=CCC2C(=O)O)sc2c1CCCCCC2 (stereo not drawn)	i	i	i	9.3	i	5.03*	19.5%*	i	i
Cc1cccc(N=N/C(=C\O)C(=O)c2ccc(Br)cc2)c1	i	i	i	5.0	i	5.27*	26.0%*	i	i
SMILES	RGS4 pot	MrgX1 allo act	MrgX1 antag	Lipid droplet	MrgX1 ag	RGS4 inh	RGS4 block valid	M3R Ca ctr	M3R basal Ca ctr
Cc1cc(Br)cc2c1N(C)C(=O)C2(c1ccc(O)cc1)c1ccc(O)cc1	i	i	i	x	i	27.1*	75.5%*	43.0%*	i
Cc1nn(CC(=O)NCCc2cccs2)c(=O)c2nn(-c3ccccc3)c(C)c12	i	i	i	19.9	i	i	x	i	35.0%*
COc1ccc(CCNCC(O)Cn2c3ccccc3c3ccccc32)cc1OC (stereo not drawn)	i	i	i	-2.6	i	17.5*	62.0%*	i	14.5%*
CCOC(=O)C1=NN(C(=O)Cc2ccccc2)C(O)(c2ccc(Cl)cc2)C1 (stereo not drawn)	i	i	i	-3.7	i	i	x	x	x
CCn1cc([N+](=O)[O-])c(C(=O)N2N=C(c3ccc(O)c(OC)c3)CC2c2ccccc2O)n1 (stereo not drawn)	i	i	i	23.9	i	i	x	i	i
CN(C)C1(CNC(=O)Nc2ccccc2)CCCCC1	i	i	i	-23.2	i	4.67*	i	i	i
COc1ccc(CC2SC(N)=NC2=O)cc1 (stereo not drawn)	i	i	i	17.2	i	i	x	x	x
Cc1cc(C)c(C)c(S(=O)(=O)N[C@@H](C)C(=O)OCC(N)=O)c1C	i	i	i	14.0	i	i	x	x	x
S=c1[nH]nc(-c2cccs2)n1/N=C/c1c(Cl)cccc1Cl	i	i	i	-0.2	i	11*	17.0%*	i	i
CCOC(=O)/C(C#N)=C/c1cn(CCC(=O)O)nc1-c1ccc(Cl)cc1	i	i	i	-5.9	i	i	i	i	i
NCCC1CCCC(CCN)N1 (stereo not drawn)	x	i	i	x	i	x	x	x	x
CCCCC1=CC2=C(c3ccco3)C(=O)C(C)(OC(=O)c3ccc(OC)cc3)C(=O)C2=CN1Cc1ccco1 (stereo not drawn)	i	i	-4.63*	29.2	i	i	i	i	i
NC(=NCc1ccccc1)c1cccc([N+](=O)[O-])c1	i	i	i	3.5	i	i	x	x	x
CC(=O)N1N=C(c2c(-c3ccccc3)c3cc(C)ccc3[nH]c2=O)CC1c1ccco1 (stereo not drawn)	i	i	i	9.5	i	i	x	i	i
O=C(O)c1cccc(-n2c(-c3cnccn3)n[nH]c2=S)c1	i	i	i	2.8	i	i	x	x	x

Compound activity as filed in PubChem.
